The results in this text go back to ChEMBL document CHEMBL4425129, “Exploring Basic Tail Modifications of Coumarin-Based Dual Acetylcholinesterase-Monoamine Oxidase B Inhibitors: Identification of Water-Soluble, Brain-Permeant Neuroprotective Multitarget Agents” (J Med Chem, 2016).

pIC50, pKi: −log10 of the molar value. The source made the active and inactive calls. The rule behind the calls is not given here.

Series [1] deals with SH-SY5Y. Briefly: Neuroprotective activity against oligomycin-A-induced oxidative injury in human SH-SY5Y cells assessed as increase in cell viability at 10 uM after 24 hrs by MTT assay. In kind it is functional, cell-based. The method in brief:
(§1)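 SH-SY5Y cells incubated 24 h with compound at 1 or 10 µM together with H2O2 300 µM, oligomycin-A 10 µM or rotenone 20 µM. Viability by MTT, as % of cells given neither insult nor compound. Triplicates, three repeats; mean ± SD; two-way ANOVA with Bonferroni post hoc test.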
(Tetrazolium dyes change colour on reduction, which living cells bring about.)

Series [2] concerns the target Cholinesterase (Equus caballus) (UniProt P81908). As to the kind of experiment: Inhibition of equine serum BChE at 10 uM using butyrylthiocholine iodide as substrate preincubated for 20 mins followed by substrate addition measured for 5 mins by spectrophotometric Ellman's method relative to control. The method in brief: (§2)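 BChE from equine serum (13 U/mg), Ellman spectrophotometric method run in 96-well format. Seven inhibitor concentrations, 10^-4 to 10^-10 M, each in triplicate. IC50 from non-linear regression of response against log(concentration). […] Mean of three independent experiments.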

Series [3] deals with SH-SY5Y. As to the kind of experiment: Neuroprotective activity against rotenone-induced oxidative injury in human SH-SY5Y cells assessed as increase in cell viability at 1 uM after 24 hrs by MTT assay. In kind it is functional, cell-based. The gist of the method: as §1
Series [4] deals with SH-SY5Y. Briefly: Neuroprotective activity against oligomycin-A-induced oxidative injury in human SH-SY5Y cells assessed as increase in cell viability at 1 uM after 24 hrs by MTT assay. In kind it is functional, cell-based. The method in brief:
as §1

For series [5], the system named is SH-SY5Y. Briefly: Neuroprotective activity against H2O2-induced oxidative injury in human SH-SY5Y cells assessed as increase in cell viability at 1 to 10 uM after 24 hrs by MTT assay. Format: functional, cell-based. The method in brief: as §1
Series [6] relates to SH-SY5Y. Briefly: Neuroprotective activity against rotenone-induced oxidative injury in human SH-SY5Y cells assessed as increase in cell viability at 10 uM after 24 hrs by MTT assay. In kind it is functional, cell-based. The method in brief:
as §1

Series [7] has as its target T1, Acetylcholinesterase (Electrophorus electricus, UniProt O42275). As to the kind of experiment: Inhibition of electric eel AChE using acetylthiocholine iodide as substrate preincubated for 20 mins followed by substrate addition measured for 5 mins by spectrophotometric Ellman's method. (In general: Ellman's reagent forms a yellow product with free thiols.)
Series [8] deals with T2, Amine oxidase [flavin-containing] A (Homo sapiens, UniProt P21397).
T2 sequence (P21397 whole entry): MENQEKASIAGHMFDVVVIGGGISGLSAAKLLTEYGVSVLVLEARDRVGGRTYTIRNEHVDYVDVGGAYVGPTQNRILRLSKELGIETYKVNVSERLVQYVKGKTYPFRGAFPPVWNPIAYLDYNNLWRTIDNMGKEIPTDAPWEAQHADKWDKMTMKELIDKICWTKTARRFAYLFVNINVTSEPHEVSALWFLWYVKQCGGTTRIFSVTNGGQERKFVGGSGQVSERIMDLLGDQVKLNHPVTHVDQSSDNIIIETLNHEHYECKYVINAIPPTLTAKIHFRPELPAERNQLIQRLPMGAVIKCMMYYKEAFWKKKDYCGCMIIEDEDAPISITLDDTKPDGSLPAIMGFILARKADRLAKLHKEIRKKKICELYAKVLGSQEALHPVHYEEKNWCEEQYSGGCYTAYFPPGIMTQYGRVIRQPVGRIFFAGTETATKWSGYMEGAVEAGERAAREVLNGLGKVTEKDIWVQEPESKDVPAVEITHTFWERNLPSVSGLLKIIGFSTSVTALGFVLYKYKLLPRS
As to the kind of experiment: Inhibition of human recombinant MAOA expressed in microsomes of baculovirus-infected insect cell at 10 uM using kynuramine as substrate preincubated for 20 mins followed by protein addition measured after 30 mins by fluorescence assay relative to control. The note with it: 0.5 h. The method in brief:
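Recombinant human MAO A (baculovirus-infected insect cell microsomes) with kynuramine substrate; inhibitor preincubated 20 min at 37 °C, enzyme then added and incubated 30 min more. Fluorescence at ex/em 320/400 nm. […] Triplicates, three independent experiments.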

In series [9] the target is T3, Amine oxidase [flavin-containing] B (Homo sapiens, UniProt P27338).
T3 sequence (P27338 whole entry): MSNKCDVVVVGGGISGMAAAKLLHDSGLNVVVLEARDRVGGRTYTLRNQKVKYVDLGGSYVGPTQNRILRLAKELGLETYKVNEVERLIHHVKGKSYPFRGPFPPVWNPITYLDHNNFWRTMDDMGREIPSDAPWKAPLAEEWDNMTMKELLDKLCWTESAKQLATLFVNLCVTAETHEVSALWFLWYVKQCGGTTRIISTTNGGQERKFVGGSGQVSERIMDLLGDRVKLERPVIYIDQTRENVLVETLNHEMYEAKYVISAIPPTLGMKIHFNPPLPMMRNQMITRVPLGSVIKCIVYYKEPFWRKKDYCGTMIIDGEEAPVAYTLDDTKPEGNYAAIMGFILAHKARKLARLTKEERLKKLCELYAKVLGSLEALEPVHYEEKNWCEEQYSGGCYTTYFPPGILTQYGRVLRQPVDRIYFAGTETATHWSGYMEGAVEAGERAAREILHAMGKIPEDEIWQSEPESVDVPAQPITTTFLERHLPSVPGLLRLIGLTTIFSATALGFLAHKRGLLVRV
As to the kind of experiment: Inhibition of human recombinant MAOB expressed in microsomes of baculovirus-infected insect cell using kynuramine as substrate preincubated for 20 mins followed by protein addition measured after 30 mins by fluorescence assay.

The target of another series is Cholinesterase (Equus caballus, UniProt P81908). Briefly: Inhibition of equine serum BChE using butyrylthiocholine iodide as substrate preincubated for 20 mins followed by substrate addition measured for 5 mins by spectrophotometric Ellman's method. The method in brief:
as §2

In series [10] the target is T1, Acetylcholinesterase. Briefly: Mixed-type inhibition of electric eel AChE using S-acetylthiocholine as substrate preincubated for 20 mins followed by substrate addition measured for 5 mins by Lineweaver-Burk plot method.
Series [11] deals with SH-SY5Y. As to the kind of experiment: Cytotoxicity against human SH-SY5Y cells assessed as inhibition of cell growth after 24 hrs by MTT assay. Format: cell-based. The method in brief: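 SH-SY5Y cells exposed 24 h at 37 °C to 0.1, 1, 5, 10 and 50 µM; viability read by MTT at 570 nm versus untreated cells. […] Means ± SD, n = 3.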
The nature of series [12]: Efflux ratio of apparent permeability across basolateral to apical side over apical to basolateral side in MDCK2-MDR1 cells at 5 to 75 uM by UV-visible spectroscopic method. Format: ADME, cell-based, Canis lupus familiaris. Particulars: dog, MDCK-MDR1. The method in brief:
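Canine kidney MDCKII-MDR1 cells (retrovirally transfected with human MDR1 cDNA), cultured in DMEM and seeded at 100000 cells/cm2 on 0.4 µm-pore Transwell inserts. […] Apical-to-basolateral and basolateral-to-apical transport were measured, with compound quantified by UV-vis absorbance against PBS calibration curves (5–75 µM). ER = Papp BL-AP / Papp AP-BL. Triplicates, three experiments.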

The nature of series [13]: Lipophilicity index, Log K of the compound at 1 mM by RP-HPLC method. In kind it is physicochemical. The note with it: 1000 µM.
The target of series [14] is T2, Amine oxidase [flavin-containing] A. Briefly: Inhibition of human recombinant MAOA expressed in microsomes of baculovirus-infected insect cell using kynuramine as substrate preincubated for 20 mins followed by protein addition measured after 30 mins by fluorescence assay. The method in brief:
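Recombinant human MAO A (baculovirus-infected insect cell microsomes) with kynuramine substrate; inhibitor preincubated 20 min at 37 °C, enzyme then added and incubated 30 min more. Fluorescence at ex/em 320/400 nm. Triplicates, three independent experiments.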

The nature of series [15]: Kinetic aqueous solubility of the compound in Tris-HCl buffer at pH 7.4 by turbidimetric method. In kind it is physicochemical. The note with it: for log(Kinetic_solubility): buffer. The method in brief: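 DMSO stocks added in portions to 50 mM Tris-HCl pH 7.4 at room temperature. Light scattering read as UV absorbance increase at 580–780 nm; solubility from a bilinear fit of absorbance versus µL DMSO. Reported as logS (mol/L), mean ± SEM of three independent assays.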

The nature of series [16]: Apparent permeability across apical to basolateral side in MDCK2-MDR1 cells at 5 to 75 uM by UV-visible spectroscopic method. Format: ADME, cell-based, Canis lupus familiaris. The note with it: dog, MDCK-MDR1. The gist of the method:
(§3)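 Acceptor concentrations measured by UV–visible spectroscopy against PBS calibration curves linear over 5–75 µM. Papp (cm/sec) = (VA/(area × time)) × ([drug]acceptor/[drug]initial). Triplicates, three experiments.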

A short description of series [17]: Apparent permeability across basolateral to apical side in MDCK2-MDR1 cells at 5 to 75 uM by UV-visible spectroscopic method. In kind it is ADME, cell-based, Canis lupus familiaris. Particulars: dog, MDCK-MDR1. The method in brief: as §3

T1 sequence (O42275 whole entry): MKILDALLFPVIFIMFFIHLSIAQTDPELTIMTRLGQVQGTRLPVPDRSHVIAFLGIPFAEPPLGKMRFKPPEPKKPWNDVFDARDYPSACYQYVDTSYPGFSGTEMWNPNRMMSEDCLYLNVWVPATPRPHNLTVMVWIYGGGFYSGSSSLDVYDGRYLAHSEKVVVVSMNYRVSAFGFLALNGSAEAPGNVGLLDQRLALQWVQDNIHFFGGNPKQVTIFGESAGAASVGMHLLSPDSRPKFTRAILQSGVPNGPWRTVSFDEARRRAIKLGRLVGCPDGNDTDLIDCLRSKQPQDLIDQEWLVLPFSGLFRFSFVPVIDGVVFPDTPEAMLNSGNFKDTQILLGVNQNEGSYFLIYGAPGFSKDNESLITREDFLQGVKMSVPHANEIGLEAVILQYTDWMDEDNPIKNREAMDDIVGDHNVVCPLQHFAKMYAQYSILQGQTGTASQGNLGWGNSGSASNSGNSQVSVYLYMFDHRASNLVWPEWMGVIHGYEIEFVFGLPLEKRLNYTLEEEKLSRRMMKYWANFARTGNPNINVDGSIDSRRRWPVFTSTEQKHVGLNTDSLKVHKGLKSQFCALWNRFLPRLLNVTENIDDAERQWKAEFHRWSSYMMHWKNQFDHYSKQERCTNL
Sequence of Cholinesterase (Equus caballus) (P81908 whole entry): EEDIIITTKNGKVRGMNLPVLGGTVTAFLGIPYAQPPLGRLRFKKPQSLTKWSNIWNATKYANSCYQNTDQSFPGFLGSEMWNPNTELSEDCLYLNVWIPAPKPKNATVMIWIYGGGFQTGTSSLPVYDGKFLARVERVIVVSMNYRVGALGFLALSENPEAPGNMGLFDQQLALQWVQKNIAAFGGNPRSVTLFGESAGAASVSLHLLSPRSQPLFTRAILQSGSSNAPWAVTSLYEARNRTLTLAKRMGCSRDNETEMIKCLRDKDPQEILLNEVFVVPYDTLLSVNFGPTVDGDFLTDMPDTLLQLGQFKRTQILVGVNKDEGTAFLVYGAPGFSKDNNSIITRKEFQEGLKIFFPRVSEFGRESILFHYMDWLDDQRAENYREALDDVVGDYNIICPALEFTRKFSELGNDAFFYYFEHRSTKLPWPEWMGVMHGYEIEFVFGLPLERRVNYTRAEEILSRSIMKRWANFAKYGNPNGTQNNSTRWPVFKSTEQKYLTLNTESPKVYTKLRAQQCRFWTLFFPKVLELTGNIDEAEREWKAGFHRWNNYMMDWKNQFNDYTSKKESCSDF
Sequence of Cholinesterase (P81908 whole entry): as above

One may read the inhibition as the drop in the measured response relative to a control, in per cent. Consider `Cc1c(C)c2ccc(OCC3CCCN(Cc4cccc(Br)c4)C3)cc2oc1=O` (racemic), for which the outcome with SH-SY5Y [1], in the series on SH-SY5Y [3], in the series on SH-SY5Y [4], in the series on SH-SY5Y [5] and in the series on SH-SY5Y [6] was Active. In series [2], this molecule yielded an inhibition of 30%.

Usually pIC50 stands for the negative decadic logarithm of the IC50, by convention in mol/L. `Cc1c(C)c2ccc(OCC3CCN(Cc4ccc(Cl)cc4)CC3)cc2oc1=O` registered an inhibition in series [2] of 19%. The figures for the negative-log IC50 (pIC50) (on Acetylcholinesterase [7]; in [9]) were 5.02 and 6.21, respectively. Besides, the inhibition at 10 µM in series [8] turned out to be 37%.

By pKi is commonly meant the negative decadic logarithm of the Ki, by convention in mol/L. High values mean a small Ki, low ones a large Ki. As usually defined, the efflux ratio is the permeability from basolateral to apical divided by that in the opposite direction, in the common usage. The Papp A→B is the apparent permeability from the apical to the basolateral side of a cell layer. In general, Papp B→A refers to how fast a substance crosses the layer from the basolateral side. Take `Cc1c(C)c2ccc(OCC3CCCN(Cc4ccccc4)C3)cc2oc1=O.Cl` (racemic): the negative logarithm of the IC50 (pIC50) against Cholinesterase was 5.47; in the series with SH-SY5Y [11], 4.36; against Acetylcholinesterase [7], 5.99; in series [14] it was 5.55. The same molecule showed a negative-log Ki (pKi) at Acetylcholinesterase [10] of 5.86. For the same molecule, the efflux ratio at up to 75 µM in [12] stood at 0.61. Further, in series [13], the “log K” value was found to be 2.01. Further, in [15] (Tris-HCl buffer, read-out: Kinetic_solubility), the solubility kinetic stood at 119 µM. In addition, in series [15], the “log(Kinetic_solubility)” value is reported as -3.92. Also, the Papp A→B at up to 75 µM in [16] was 24.3 ×10⁻⁶ cm/s. Moreover, in series [17], the Papp B→A at up to 75 µM came out at 14.8 ×10⁻⁶ cm/s.

In the case of `Cc1c(C)c2ccc(OCC3CCN(Cc4ccccc4)CC3)cc2oc1=O.Cl`, the pIC50 against Cholinesterase was 5.33; at Acetylcholinesterase [7], 5.78; in [14], 5.62; in series [9] it was 6.98. Besides, the outcome with SH-SY5Y [1] and with SH-SY5Y [4] was inactive. Besides, the “log K” value in [13] worked out at 1.98. In addition, the “log(Kinetic_solubility)” value in series [15] is given as -4.25.

For `Cc1c(C)c2ccc(OCC3CCCN(C)C3)cc2oc1=O.Cl` (racemic), the negative logarithm of the IC50 (pIC50) is 4.52 in the series on SH-SY5Y [11], 6.10 against Acetylcholinesterase [7], 5.03 in series [14] and 6.86 in series [9]. For the same molecule, the outcome with SH-SY5Y [1] and with SH-SY5Y [4] was inactive. Also, the efflux ratio at up to 75 µM in series [12] is 0.9. For the same molecule, the inhibition in series [2] is 19%. Further, in [13], the “log K” value was 1.14. For the same molecule, the result with SH-SY5Y [3], in the series on SH-SY5Y [5] and in the series on SH-SY5Y [6] was Active. The “log(Kinetic_solubility)” value in series [15] was -3.67. In [16], the Papp A→B at up to 75 µM came out at 22.3 ×10⁻⁶ cm/s. Also, the apparent permeability from basolateral to apical (Papp B→A) at up to 75 µM in series [17] was 20.2 ×10⁻⁶ cm/s.

For the molecule `Cc1c(C)c2ccc(OCC3CCCN(Cc4cccc(Br)c4)C3)cc2oc1=O.Cl` (racemic), the efflux ratio at up to 75 µM in series [12] stood at 2.56. For the same molecule, the negative-log IC50 (pIC50) against Acetylcholinesterase [7] is 5.72; in series [14] it was 6.09; in [9] it was 6.96. Moreover, the Papp A→B at up to 75 µM in [16] was determined as 0.84 ×10⁻⁶ cm/s. Moreover, the basolateral-to-apical permeability (Papp B→A) at up to 75 µM in [17] was 2.16 ×10⁻⁶ cm/s.

On to `Cc1c(C)c2ccc(OCC3CCCN(Cc4ccccc4)C3)cc2oc1=O` (racemic), for which the outcome with SH-SY5Y [1], with SH-SY5Y [3], in the series on SH-SY5Y [4], with SH-SY5Y [5] and in the series with SH-SY5Y [6] was Active.
